A word on the apparent Kd: it is the concentration giving half-maximal binding under the conditions of the assay.

48 sequences from the EternaBench riboswitch data can be followed below.

The data set relates to MS2 coat protein. Briefly: apparent Kd, MS2 coat protein; higher = weaker binding; RNA-MaP array. In short, it runs like this: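 Fluorescently labeled MS2 coat protein, from 1.5 nM to 3 μM, was incubated at room temperature with designed RNAs transcribed on an Illumina sequencing chip from sequenced DNA templates. Times ran from 0.8–1.5 h at the lowest concentrations to 10–20 min at the highest, in Tris-HCl pH 7.5 buffer with KCl, MgCl2, BSA, DTT, tRNA and Tween20, with or without input ligand. Each apparent Kd is the median of per-cluster binding-curve fits, and designs with fewer than 10 measured clusters were excluded.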

Setting [1] is: designed as: OFF switch for flavin mononucleotide, no ligand.
Where [2] appears, read: ligand present: flavin mononucleotide, designed as: OFF switch for flavin mononucleotide.
Where [3] appears, read: designed as: OFF switch for theophylline, no ligand.
Setting [4] is: ligand present: theophylline, designed as: OFF switch for theophylline.
Where [5] appears, read: designed as: ON switch for flavin mononucleotide, no ligand.
[6] abbreviates: ligand present: flavin mononucleotide, designed as: ON switch for flavin mononucleotide.
[7] abbreviates: designed as: OFF switch for tryptophan, no ligand.
The mark [8] stands for this setting: ligand present: tryptophan, designed as: OFF switch for tryptophan.
The mark [9] stands for this setting: designed as: ON switch for theophylline, no ligand.
The mark [10] stands for this setting: ligand present: theophylline, designed as: ON switch for theophylline.

“GAAAUCAGAGGAUAUCAGUCAUGUCACAUGAGGAUCACCCAUGUUUGUGUUUUGGUAGAUUGAGAAGGCUGCGACC”: the “apparent Kd” value reads like this: under setting [1], 16.6 nM; under setting [2], 9.66 nM.
Turning to “AAUGAUGCGAUCUACAGUCGAGGAUUCGAUACCAGCAACGGGCGUUGCCCUUGGCAGCGAGCUACAUGAGGAUCACCCAUGUUAC”, the “apparent Kd” value came to 19.9 nM under setting [3] and 34.7 nM under setting [4].
Consider “CUCCUGGAAGGAUAUGUGUUUCAGGACAUGAGGAUCACCCAUGUAGAACCUCUCUCCCGCACAGAAGGUCCAUUGU”, for which the “apparent Kd” value by setting is: under setting [1], 74.3 nM; under setting [2], 247 nM.
Consider “AAGAGUGUGAGAGGAUAUGCUUACCCAUAUCACAUGAGGAUCACCCAUGUCGGCGAUUGUAUUAUGCAGAAGGCUCAAGGACUC”, for which the “apparent Kd” value under setting [5] is 18.3 nM and the “apparent Kd” value under setting [6] is 9.8 nM.
Regarding “ACCUAAUAAGGAUAUACGAAAGAGCCACCUGUAAACAACCGACAUGAGGAUCACCCAUGUAGAAGGUAUUAGGU”, the “apparent Kd” value under setting [1] is 4.32 nM and the “apparent Kd” value under setting [2] is 9.47 nM.
“CUCCUCACCGUGAGGAUAUAGUAUUCCGGUUGUUACUAGAAGGCACAUGAGGAUCACCCAUGUUACGGUUCCCA”: the “apparent Kd” value under setting [1] was determined as 13.4 nM and the “apparent Kd” value under setting [2] is 50.6 nM.
In the case of “GUCAUGUCAGGAUAUCGUUCGGAGUGCGAUUCCCUCUGCCGCGAGAAGGGACAUGAGGAUCACCCAUGUUCGAA”, the “apparent Kd” value is, setting by setting: under setting [1], 16.8 nM; under setting [2], 43.7 nM.
In the case of “UCGUUGGCACAGAAGGGACUCUCGAAGCAUGUGUCAGGAUAUGUGCGCUACAUGAGGAUCACCCAUGUCAAGACCUGGUUAGCA”, the “apparent Kd” value under setting [1] stood at 29.4 nM and the “apparent Kd” value under setting [2] was found to be 18.8 nM.
With “GCAGGACAUGAGGAUCACCCAUGUGAGGGCAGAGGAGGAUAUAACUACCACUAUUGAUCGUUAGAAGGCCUAGAGG”, the “apparent Kd” value was determined as 40 nM under setting [5] and 26 nM under setting [6].
For the sequence “GGUAUGUCAGGAUAUUAAUGGUCAGUAACGGAACAGAGGAGUAAGAAGGGACAUGAGGAUCACCCAUGUAUUCG”, the “apparent Kd” value runs as follows: under setting [1], 17.1 nM; under setting [2], 16.4 nM.
Take “AGUACGUCAGGAUAUCGCGUACGAAACAUGAGGAUCACCCAUGUGGUGCCGUGGCUCUAUCGAGAAGGGACUUGGC”: the “apparent Kd” value came to 13.3 nM under setting [1] and 12.6 nM under setting [2].
Consider “AUCCGUGCAGCAAAUGGAGUGACAUGAGGAUCACCCAUGUAUGAGGAUAUGGCUCCGCCAGGGUACCAGAAGGCAUAAGGGAGG”, for which the “apparent Kd” value runs as follows: under setting [5], 908 nM; under setting [6], 627 nM.
On to “ACACAGUCAGGAUAUACACAAAAUCUCAGUCUAGUAAGUAAACAUGAGGAUCACCCAUGUAGAAGGGACUUUAA”, for which the “apparent Kd” value came out at 6.95 nM under setting [1] and 7.79 nM under setting [2].
With “GCGAACGGACCGUUGCCUUCCUGUGUGCGGCGAGGACCGGUACGGCCGCCACUCGACUGCGUACAUGAGGAUCACCCAUGUUAGA”, the “apparent Kd” value under setting [7] was 26.5 nM and the “apparent Kd” value under setting [8] was determined as 66.3 nM.
As for “ACAGGACUAGUAGGAUAUGCGCCGGUAGUACCCGCAGAAGGACUUUCACGGGUUAUUGUCACAUGAGGAUCACCCAUGUGAGGG”, the “apparent Kd” value under setting [1] was 13.2 nM and the “apparent Kd” value under setting [2] stood at 13 nM.
On to “UCUCACAUGAGGAUCACCCAUGUGUGCGGUCGAGGACCGGUACGGCCGCCACUCGAAUCCUUCCGCGAGAAGAUUGUACGACGGC”, for which the “apparent Kd” value (designed as: ON switch for tryptophan, no ligand) came to 76.2 nM and the “apparent Kd” value (ligand present: tryptophan, designed as: ON switch for tryptophan) is 65.2 nM.
On to “AUUCGAACGGUCAGGAUAUGCGGAAAGACAUCGCAGCAGAAGGGACAUGAGGAUCACCCAUGUAAAGGGCACAA”, for which the “apparent Kd” value is, setting by setting: under setting [1], 36.1 nM; under setting [2], 182 nM.
Consider “AAAAGCAGGGUCAGGAUAUAGGGUUCACUGUUGGCCUAGAAGGGACAUGAGGAUCACCCAUGUAUAGUAGUGGG”, for which the “apparent Kd” value came out at 347 nM under setting [1] and 262 nM under setting [2].
Take “GGUUGGUCGCAGGAUACCAGUCCACCCGUGAUACUGCUAAACAUGAGGAUCACCCAUGUCGACCCUUGGCAGCCUGUCCAUGCGU”: the “apparent Kd” value under setting [3] came out at 16.3 nM and the “apparent Kd” value under setting [4] was found to be 124 nM.
Turning to “UGAUGAUGACAGGAUAUUAGCGUAAUGAAACUUUAAGAAGGGUCGACAUGAGGAUCACCCAUGUAUGAUCUCGA”, the “apparent Kd” value was 5.5 nM under setting [1] and 5.38 nM under setting [2].
Take “UUAAUCGUGCAUGAUACCAGUAUCCGUAGAUACAUGAGGAUCACCCAUGUCUGGUUGGAAUACCCUUGGCAGCAUGGGUUGAGGA”: the “apparent Kd” value under setting [9] was determined as 242 nM and the “apparent Kd” value under setting [10] was 249 nM.
Turning to “UACCGACAUGAGGAUCACCCAUGUACUGCGCUUGGAGGAUAUCGGCUUGAUUUUGCGCGUCGAGAAGGCCAACCUA”, the “apparent Kd” value was 12.2 nM under setting [5] and 10.2 nM under setting [6].
As to “UGUGCCUAGUAGAAGGCGCCGACUCGCUCACGGCGAGGAUAUACUACUCAGGGCACAUGAGGAUCACCCAUGUGUGAUUCGUAA”, the “apparent Kd” value under setting [1] was determined as 103 nM and the “apparent Kd” value under setting [2] was 23.1 nM.
On the same counts, the results for “AUAUGAGGAGUGAGGAUAUGAAUCUAACAGAAUAAUCAGAAGGCACAUGAGGAUCACCCAUGUAAAUAUAUGGU” are 10.6 nM and 11.5 nM.
Turning to “AUCGCGACAGGAUAUACAUGAGGAUCACCCAUGUUGAUGAGCGAGCAUCGGACUGAGAGUAGAAGGGUCGGCUC”, the “apparent Kd” value by setting is: under setting [1], 9.26 nM; under setting [2], 9.04 nM.
As to “CGUACAAUUAAGAAGGGACAUUGCUAUAGACUGUCAGGAUAUUAUGUACAUGAGGAUCACCCAUGUAGUAGUCAAGGGUCGGAA”, the “apparent Kd” value was determined as 16.7 nM under setting [1] and 61.7 nM under setting [2].
As for “GCUUUGCUGUGGUCCCUGAUACAUGAGGAUCACCCAUGUGAGAAGGAUAUUCAGAAUGGUCUCCCGAAGAAGGUCUGCACCUGG”, the “apparent Kd” value stood at 15.4 nM under setting [1] and 11.3 nM under setting [2].
On to “CUACGGACGGAAGGAUAUAUACGGGUGCCCAGUAUAGAAGGUCCAUACAUGAGGAUCACCCAUGUCAUUAAACCUACGGAGGAG”, for which the “apparent Kd” value reads like this: under setting [5], 145 nM; under setting [6], 80.6 nM.
On to “GUUUCACAUGAGGAUCACCCAUGUCAAUGCACUGUAGGAUAUGGUUGGUUUCCGCAGCGGCCAGAAGGACAAAUAU”, for which the “apparent Kd” value is, setting by setting: under setting [5], 51.2 nM; under setting [6], 33.5 nM.
The matching figures for “CGAUGACAUGAGGAUCACCCAUGUUGCGGUAUUCAAGGAUAUCCUGAGUUUUCAAGCAUUGGAGAAGGUGAUUUCG”: 30.1 nM and 26.1 nM.
As for “UCGCUGUAAGAGAAGGGCUCUGCAUGAGCACAUGAGGAUCACCCAUGUAAGAUCCUAAAGUACGAGCAGGAUAUCUCCGAGUGG”, the “apparent Kd” value was determined as 106 nM under setting [1] and 77.3 nM under setting [2].
For “GUAUUACAUGAGGAUCACCCAUGUGCGCCGCGUCAAGGAUAUGUAUCGUACGUGUAGUAAACAGAAGGUGACGGAU”, the “apparent Kd” value amounted to 170 nM under setting [5] and 71.2 nM under setting [6].
Regarding “CUGACGUAGGAAGAUAUCUGGAACAAGGAUACCAGUAAACCAACAUACCCUUGGCAGCCUAAAACAUGAGGAUCACCCAUGUAAU”, the “apparent Kd” value by setting is: under setting [3], 12.4 nM; under setting [4], 14.6 nM.
On to “AGAAGACAUGAGGAUCACCCAUGUGAGGAUAUUACACUAGAAAACAGCCGCGUCUCGGUAAGAAGGCACUAUGG”, for which the “apparent Kd” value reads like this: under setting [1], 33.9 nM; under setting [2], 36.6 nM.
Turning to “CUUCAACAUGAGGAUCACCCAUGUAGUGAUACCAGUCACUCAUACGACCCUUGGCAGCACAUUUUCUGUCGGCAUGUAGACGAUC”, the “apparent Kd” value runs as follows: under setting [9], 121 nM; under setting [10], 59.9 nM.
For the sequence “GCUGAUCAACCCUAGGAUAUCACCCAUACCACAUGAGGAUCACCCAUGUCGGGUUGCUAUGUGGCUGAGAAGGAGGUGCACUAUAC”, the “apparent Kd” value is, setting by setting: under setting [5], 23 nM; under setting [6], 8.76 nM.
“GAUCAUUUAGUGAGGAUAUGUCUCCUGCAAAGUCGACAGAAGGCACAUGAGGAUCACCCAUGUUCGCUUCGGAU”: the “apparent Kd” value was found to be 5 nM under setting [1] and 5.75 nM under setting [2].
For “CAUGAGAGAUUGUUUUGUGACUCUAACGAUACCAGAGUAGGACUUCUCCCUUGGCAGCGUGUGACAUGAGGAUCACCCAUGUCCA”, the “apparent Kd” value is 10.6 nM under setting [3] and 11.7 nM under setting [4].
With “UUCCUCAGCAGGGUAACAUGAGGAUCACCCAUGUCGGAGAGCGAGGAUAUCUCGUGAAGCUCAUAAGAGAAGGCGCACAACUAG”, the “apparent Kd” value runs as follows: under setting [1], 18.2 nM; under setting [2], 17.2 nM.
“GUACAGGAAGGAUAUACCAGGUAAGUUAAGUUUUCACAUUGACAUGAGGAUCACCCAUGUAGAAGGUCCCUAUA”: the “apparent Kd” value turned out to be 36.7 nM under setting [1] and 31.7 nM under setting [2].
With “GACCGGUAUCCAGGAUAUGCAAUUAUUUACAUGAGGAUCACCCAUGUCGCAAGAGUAGGGGUGUAGCAGAAGGGGACAACAGCA”, the “apparent Kd” value is, setting by setting: under setting [1], 70.7 nM; under setting [2], 62.7 nM.
On the same counts, the results for “UAGUAACAUGAGGAUCACCCAUGUCAGGAUAUGAGGUCUACGGCAUAAGCGAAUCGGGUCAGAAGGGACAUAAC” are 20.4 nM and 16.9 nM.
Turning to “AAACCCAAAGUUAGGAUAUGCAUUGCCGGCCCUGUGCAGAAGGAACAUGAGGAUCACCCAUGUACUGGUGUUCG”, the “apparent Kd” value under setting [1] is 42.7 nM and the “apparent Kd” value under setting [2] stood at 103 nM.
Turning to “CUCCCACAUGAGGAUCACCCAUGUAUGAAAAUACAAGGAUAUGGCGUCCUGAUUAGCGGCCCAGAAGGUGUGCUUU”, the “apparent Kd” value came out at 114 nM under setting [5] and 70.2 nM under setting [6].
As to “CUACCUACAGGAUAUACAUGAGGAUCACCCAUGUUUCAACGUGGAACAGGUUGAACAUGUAGAAGGGAAUCGUU”, the “apparent Kd” value worked out at 20.4 nM under setting [1] and 17.2 nM under setting [2].
Consider “UAAUAGAUUACGGCCGCCACUGAAGUGGACUUUAUGAGCAGGAUUCACAUGAGGAUCACCCAUGUCAGGACCGGGUACGUCCAUA”, for which the “apparent Kd” value under setting [7] came to 39.2 nM and the “apparent Kd” value under setting [8] was determined as 45.4 nM.
Regarding “AACAUGAGGAUCACCCAUGUCACAUACAAGUGGAGUUCUAUGAGAAGGGCGAAACGAAUGAGCACGCAGGAUAUCAGCGAUAAA”, the “apparent Kd” value by setting is: under setting [5], 13.5 nM; under setting [6], 11.3 nM.
On to “AUAAUAGUAGGAUAUACAUGAGGAUCACCCAUGUGACCGCUCAAAGAUAGCGAUGCUCGUAGAAGGACUGUGGA”, for which the “apparent Kd” value under setting [1] amounted to 21.3 nM and the “apparent Kd” value under setting [2] was 21.8 nM.
